Measurements from ChEMBL document CHEMBL3112521, “Design, synthesis and biological evaluation of (E)-2-(2-arylhydrazinyl)quinoxalines, a promising and potent new class of anticancer agents” (Bioorg Med Chem Lett, 2014).

Key:
HCT-116 [1] = assay: Cytotoxicity against human HCT116 cells assessed as growth inhibition at 5 ug/ml by MTT assay; format: functional; conditions: read-out: GI
In short: (§1)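 Single-concentration MTT screen at 5 µg/mL across SF-295 (glioblastoma), OVCAR-8 (ovary) and HCT-116 (colon) cells. Read-out is percent growth inhibition, reported with sd.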

SF-295 [2] = assay: Cytotoxicity against human SF295 cells assessed as growth inhibition at 5 ug/ml by MTT assay; format: functional; conditions: read-out: GI; in short: as §1
OVCAR-8 [3] = assay: Cytotoxicity against human OVCAR8 cells assessed as growth inhibition at 5 ug/ml by MTT assay; format: functional; conditions: read-out: GI; in short: as §1
HL-60 = assay: Cytotoxicity against human HL60 cells assessed as growth inhibition by MTT assay; format: functional, cell-based
In short: (§2)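 Dose-response on HCT-116, OVCAR-8, HL-60 (leukemia) and SF-295 cells, with doxorubicin as positive control. IC50 is taken as the concentration inducing 50% inhibition of cell growth. Data come from three independent experiments, each run in triplicate.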

SF-295 [4] = assay: Cytotoxicity against human SF295 cells assessed as growth inhibition by MTT assay; format: functional, cell-based; in short: as §2
HCT-116 [5] = assay: Cytotoxicity against human HCT116 cells assessed as growth inhibition by MTT assay; format: functional, cell-based; in short: as §2
OVCAR-8 [6] = assay: Cytotoxicity against human OVCAR8 cells assessed as growth inhibition by MTT assay; format: functional, cell-based; in short: as §2

| SMILES | inhibition of growth at 5 µg/mL (HCT-116 [1]) [%] | inhibition of growth at 5 µg/mL (SF-295 [2]) [%] | inhibition of growth at 5 µg/mL (OVCAR-8 [3]) [%] | IC50 (HL-60) [nM] | IC50 (SF-295 [4]) [nM] | IC50 (HCT-116 [5]) [µM] | IC50 (OVCAR-8 [6]) [µM] |
| --- | --- | --- | --- | --- | --- | --- | --- |
| Brc1ccccc1/C=N/Nc1cnc2ccccc2n1 | 23.6 | 35.2 | 18 |  |  |  |  |
| Brc1cccc(/C=N/Nc2cnc3ccccc3n2)c1 | 0 | 14.2 | 0 |  |  |  |  |
| Brc1ccc(/C=N/Nc2cnc3ccccc3n2)cc1 | 23.2 | 33.5 | 18.2 |  |  |  |  |
| O=[N+]([O-])c1ccccc1/C=N/Nc1cnc2ccccc2n1 | 23 | 21.9 | 21.8 |  |  |  |  |
| O=[N+]([O-])c1cccc(/C=N/Nc2cnc3ccccc3n2)c1 | 21 | 23.4 | 16.9 |  |  |  |  |
| O=[N+]([O-])c1ccc(/C=N/Nc2cnc3ccccc3n2)cc1 | 18.6 | 27 | 40.6 |  |  |  |  |
| Cc1ccccc1/C=N/Nc1cnc2ccccc2n1 | 28.7 | 46.4 | 17.8 |  |  |  |  |
| Cc1cccc(/C=N/Nc2cnc3ccccc3n2)c1 | 33.4 | 39.8 | 39.9 |  |  |  |  |
| Cc1ccc(/C=N/Nc2cnc3ccccc3n2)cc1 | 19.6 | 18.1 | 29 |  |  |  |  |
| N#Cc1cccc(/C=N/Nc2cnc3ccccc3n2)c1 | 30.7 | 44.5 | 11.5 |  |  |  |  |
| N#Cc1ccc(/C=N/Nc2cnc3ccccc3n2)cc1 | 31.6 | 16 | 50.9 |  |  |  |  |
| Oc1ccccc1/C=N/Nc1cnc2ccccc2n1 | 77 | 61.5 | 95.4 | 819 | 2310 | 4.94 | 3.47 |
| Oc1cccc(/C=N/Nc2cnc3ccccc3n2)c1 | 29.6 | 27.5 | 51.5 |  |  |  |  |
| Oc1ccc(/C=N/Nc2cnc3ccccc3n2)cc1 | 20.2 | 39.4 | 67.3 |  |  |  |  |
| Oc1cccc(/C=N/Nc2cnc3ccccc3n2)c1O | 84 | 81.2 | 97.9 | 316 | 1260 | 1.76 | 1.06 |
| Oc1ccc(/C=N/Nc2cnc3ccccc3n2)c(O)c1 | 85.1 | 85.3 | 84.2 |  |  |  |  |
| Oc1ccc(O)c(/C=N/Nc2cnc3ccccc3n2)c1 | 89.2 | 50.7 | 60.5 |  |  |  |  |
| Oc1ccc(/C=N/Nc2cnc3ccccc3n2)cc1O | 69.4 | 47.6 | 46.3 |  |  |  |  |
| Oc1cc(/C=N/Nc2cnc3ccccc3n2)cc(O)c1O | 14.9 | 37.8 | 12.8 |  |  |  |  |
| COc1ccccc1/C=N/Nc1cnc2ccccc2n1 | 4.45 | 21.8 | 21 |  |  |  |  |
| COc1cccc(/C=N/Nc2cnc3ccccc3n2)c1 | 14.5 | 35.8 | 41.6 |  |  |  |  |
| COc1ccc(/C=N/Nc2cnc3ccccc3n2)cc1 | -43.6 | 0.52 | 14.4 |  |  |  |  |
| COc1cccc(/C=N/Nc2cnc3ccccc3n2)c1OC | 0 | 22.2 | 0 |  |  |  |  |
| COc1ccc(/C=N/Nc2cnc3ccccc3n2)c(OC)c1 | 12.8 | 46.9 | 7.19 |  |  |  |  |

| SMILES | inhibition of growth at 5 µg/mL (HCT-116 [1]) [%] | inhibition of growth at 5 µg/mL (SF-295 [2]) [%] | inhibition of growth at 5 µg/mL (OVCAR-8 [3]) [%] | IC50 (HL-60) [nM] | IC50 (SF-295 [4]) [nM] | IC50 (HCT-116 [5]) [µM] | IC50 (OVCAR-8 [6]) [µM] |
| --- | --- | --- | --- | --- | --- | --- | --- |
| COc1ccc(OC)c(/C=N/Nc2cnc3ccccc3n2)c1 | 0 | 44.6 | 18.5 |  |  |  |  |
| COc1cccc(OC)c1/C=N/Nc1cnc2ccccc2n1 | 19.4 | 44.7 | 25.1 |  |  |  |  |
| COc1ccc(/C=N/Nc2cnc3ccccc3n2)cc1OC | 22.3 | 16.5 | 17.6 |  |  |  |  |
| COc1cc(/C=N/Nc2cnc3ccccc3n2)cc(OC)c1OC | 20.7 | 60.1 | 38.8 |  |  |  |  |
| CCOc1cccc(/C=N/Nc2cnc3ccccc3n2)c1 | 1.29 | 7.19 | 41.2 |  |  |  |  |
| CCOc1ccc(/C=N/Nc2cnc3ccccc3n2)cc1 | 17.6 | 12.3 | 50.3 |  |  |  |  |
| Cc1ccc(/C=N/Nc2cnc3ccccc3n2)c(O)c1 | 17.4 | 59.9 | 31.5 |  |  |  |  |
| Cc1ccc(O)c(/C=N/Nc2cnc3ccccc3n2)c1 | 13.7 | 38.4 | 25.4 |  |  |  |  |
| COc1ccc(/C=N/Nc2cnc3ccccc3n2)c(O)c1 | 83.1 | 66.4 | 80.9 | 4190 | 15700 | 14.2 | 7.55 |
| O=[N+]([O-])c1ccc(O)c(/C=N/Nc2cnc3ccccc3n2)c1 | 92.1 | 78.5 | 95.6 | 1750 | 2110 | 4.32 | 2.84 |
| O=[N+]([O-])c1cc(/C=N/Nc2cnc3ccccc3n2)ccc1Cl | 20.6 | 36.8 | 9 |  |  |  |  |
| Oc1ccc(/C=N/Nc2cnc3ccccc3n2)cc1Cl | 16.2 | 46.6 | 28.8 |  |  |  |  |
| COc1ccc(/C=N/Nc2cnc3ccccc3n2)c(Cl)c1O | 24.5 | 32.4 | 13.8 |  |  |  |  |
| C(=N\Nc1cnc2ccccc2n1)/c1ccccc1 | 18.4 | 3.37 | 34.5 |  |  |  |  |
| Fc1ccccc1/C=N/Nc1cnc2ccccc2n1 | 7.01 | 12.8 | 0 |  |  |  |  |
| Fc1cccc(/C=N/Nc2cnc3ccccc3n2)c1 | 10.8 | 8.36 | 5.59 |  |  |  |  |
| Clc1ccccc1/C=N/Nc1cnc2ccccc2n1 | 12.1 | 31.9 | 9.09 |  |  |  |  |
| Clc1cccc(/C=N/Nc2cnc3ccccc3n2)c1 | 0 | 33.2 | 0 |  |  |  |  |
| Clc1ccc(/C=N/Nc2cnc3ccccc3n2)cc1 | 10.2 | 44.5 | 41.7 |  |  |  |  |
| Clc1cccc(/C=N/Nc2cnc3ccccc3n2)c1Cl | 97.5 | 84.3 | 100 | 10800 | 6200 | 7.01 | 6.19 |
| Clc1cccc(Cl)c1/C=N/Nc1cnc2ccccc2n1 | 71.2 | 52 | 53.5 |  |  |  |  |
| Clc1ccc(/C=N/Nc2cnc3ccccc3n2)c(Cl)c1 | 16.5 | 28.5 | 4.9 |  |  |  |  |
| Clc1ccc(/C=N/Nc2cnc3ccccc3n2)cc1Cl | 0.5 | 37.8 | 0 |  |  |  |  |
| COc1cccc2c1C(=O)c1c(O)c3c(c(O)c1C2=O)C[C@@](O)(C(=O)CO)C[C@@H]3O[C@H]1C[C@H](N)[C@H](O)[C@H](C)O1 [DOXORUBICIN] |  |  |  |  |  | 0.23 | 0.488 |
